Reference: ChEMBL document CHEMBL1125397, “Pyrazole-related nucleosides. Synthesis and antiviral/antitumor activity of some substituted pyrazole and pyrazolo[4,3-d]-1,2,3-triazin-4-one nucleosides” (1992)

How the values were obtained:
H9 = experiment: Compound concentration required to reduce by 50% the number of H9 cells chronically infected with the HIV-1 (H9/IIIB) after three cell cycles; format: functional; conditions: Homo sapiens, read-out: ID50 (the source's name)
Method in brief: (§1)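 Suspension cultures seeded at 1×10^5 cells/mL in RPMI-1640 with 10% FCS. Grown with a range of compound concentrations at 37 °C for 72 h, then counted on a Coulter counter. Growth is expressed as a percentage of untreated controls, and the 50% inhibitory dose is taken by linear regression. Mean of three separate experiments.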

[1] = Compound concentration required to reduce by 50% the number of T-H9 lymphoblastoid cells after three cell cycles; format: functional; conditions: Homo sapiens; read-out: ID50 (the source's name); method in brief: as §1
[2] = Compound concentration required to reduce by 50% the number of T-MT4 lymphoblastoid cells after three cell cycles; format: functional; conditions: Homo sapiens; read-out: ID50 (the source's name); method in brief: as §1
Vero [3] = experiment: Concentration of compound required to reduce by 50% the number of coxsackie virus plaques in vero cells; format: functional; conditions: Chlorocebus sabaeus, read-out: ED50 (the source's name)
Raji = experiment: Compound concentration required to reduce by 50% the number of human B (Raji)cells after three cell cycles; format: functional; conditions: read-out: ID50 (the source's name); method in brief: as §1
Vero [4] = experiment: Concentration of compound required to reduce by 50% the number of polio virus plaques in vero cells; format: functional; conditions: Chlorocebus sabaeus, read-out: ED50 (the source's name)
Vero [5] = experiment: Concentration of compound required to reduce by 50% the number of vesicular stomatitis virus (VSV) plaques in vero cells; format: functional; conditions: Chlorocebus sabaeus, read-out: ED50 (the source's name)
[6] = Compound concentration required to reduce by 50% the number of T-C8166 lymphoblastoid cells after three cell cycles; format: functional; conditions: Homo sapiens; read-out: ID50 (the source's name); method in brief: as §1
Vero [7] = experiment: Concentration of compound required to reduce by 50% the number of african swine fever virus (ASFV) plaques in vero cells; format: functional; conditions: Chlorocebus sabaeus, read-out: ED50 (the source's name)
Vero [8] = experiment: Compound concentration required to reduce by 50% the number of fibroblast-like cells (Vero) after three cell cycles; format: functional; conditions: Chlorocebus sabaeus, read-out: ID50 (the source's name)
Method in brief: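 Vero monolayers seeded at 1×10^5 cells/mL in DMEM with 10% newborn calf serum and left to adhere overnight. Medium with various compound concentrations was then added for 3 days at 37 °C. Cells were trypsinized and counted on a Coulter counter. The 50% dose comes from linear regression of percent growth against untreated controls. Mean of three experiments.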

L1210 = experiment: Compound concentration required to reduce by 50% the number of murine lymphocytic leukemia (L1210) cells after three cell cycles; format: functional; conditions: Mus musculus, read-out: ID50 (the source's name)
Method in brief: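 Mouse L1210 leukemia cells seeded at 1×10^5 cells/mL in RPMI-1640 with 10% FCS. Exposed to graded compound concentrations at 37 °C for 36 h, then counted on a Coulter counter. Growth is taken as a percentage of untreated controls, and the 50% dose is found by linear regression. Mean of three experiments.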

C8166 = experiment: Effective dose which reduces the HIV-1 yield in C8166 cells by 90%; format: functional, Homo sapiens
Method in brief: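 C8166 cells at 1×10^8/mL infected with 1×10^5 CCID50 HIV-1 (from H9/IIIB supernatants) for 2 h at 37 °C, washed three times, then resuspended at 1×10^5/mL with compound for 3 days. Virus yield was measured by limiting-dilution end-point titration on C8166 (1:2 dilutions, four wells each, syncytia scored after 4 days, Reed–Muench CCID50/mL).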

Vero [9] = experiment: Concentration of compound required to reduce by 50% the number of herpes simplex virus (HSV-1) plaques in vero cells; format: functional; conditions: Chlorocebus sabaeus, read-out: ED50 (the source's name)

In the case of `Cc1c([N+](=O)[O-])c(C(N)=O)nn1C1O[C@H](CO)[C@@H](O)[C@H]1O` (stereo partly specified), the IC50 (H9) is reported as over 1650 µM, the IC50 [1] is reported as over 1650 µM and the IC50 [2] is reported as 1490 µM. For the same compound, the EC50 (Vero [3]) was over 1650 µM, the IC50 (Raji) was over 1650 µM and the EC50 (Vero [4]) was over 1650 µM. The EC50 (Vero [5]) was over 1650 µM, the IC50 [6] was over 1650 µM and the EC50 (Vero [7]) was over 1650 µM. For the same compound, the IC50 (Vero [8]) was over 1650 µM, the IC50 (L1210) was over 1650 µM and the ED90 (C8166) was over 1650 µM. It also gave an EC50 (Vero [9]) of over 1650 µM.

With `CCCCCn1nnc2c(C)nn(C3O[C@H](CO)[C@@H](O)[C@H]3O)c2c1=O` (stereo partly specified) the IC50 [1] was 710 µM, the IC50 [2] was 540 µM and the EC50 (Vero [3]) was over 1400 µM. For the same compound, the IC50 (Raji) was 1400 µM, the EC50 (Vero [4]) was over 1400 µM and the EC50 (Vero [5]) was over 1400 µM. The IC50 [6] was 280 µM, the EC50 (Vero [7]) was over 1400 µM and the IC50 (Vero [8]) was over 1400 µM. It also gave an IC50 (L1210) of over 1400 µM, an ED90 (C8166) of over 200 µM and an EC50 (Vero [9]) of over 1400 µM.

For `NC(=O)c1nn(C2O[C@H](CO)[C@@H](O)[C@H]2O)cc1N` (stereo partly specified), the IC50 (H9) was 550 µM, the IC50 [1] was 580 µM and the IC50 [2] was 470 µM. It also gave an EC50 (Vero [3]) of over 1830 µM, an IC50 (Raji) of 1280 µM and an EC50 (Vero [4]) of over 1830 µM. The EC50 (Vero [5]) was over 1830 µM, the IC50 [6] was 320 µM and the EC50 (Vero [7]) was over 1830 µM. For the same compound, the IC50 (Vero [8]) was over 1830 µM, the IC50 (L1210) was over 1830 µM and the ED90 (C8166) was over 320 µM. It also gave an EC50 (Vero [9]) of over 1830 µM.

`NC(=O)c1nn(C2O[C@H](CO)[C@@H](O)[C@H]2O)cc1[N+](=O)[O-]` (stereo partly specified) gave an IC50 (H9) of over 1730 µM, an IC50 [1] of over 1730 µM and an IC50 [2] of 80 µM. For the same compound, the EC50 (Vero [3]) was over 1730 µM, the IC50 (Raji) was over 1730 µM and the EC50 (Vero [4]) was over 1730 µM. For the same compound, the EC50 (Vero [5]) was over 1730 µM, the IC50 [6] was 12 µM and the EC50 (Vero [7]) was over 1730 µM. The IC50 (Vero [8]) was over 1730 µM, the IC50 (L1210) was over 1730 µM and the ED90 (C8166) was 25.4 µM. It also gave an EC50 (Vero [9]) of over 1730 µM.

In the case of `N=C(N)N` [GUANIDINE], the EC50 (Vero [4]) is reported as 125 µM.

`Cc1cn([C@H]2C[C@H](N=[N+]=[N-])[C@@H](CO)O2)c(=O)[nH]c1=O` [ZIDOVUDINE] gave an ED90 (C8166) of 0.003 µM.

With `NC(=O)c1ccn(C2O[C@H](CO)[C@@H](O)[C@H]2O)n1` (stereo partly specified) the IC50 (H9) was over 1030 µM, the IC50 [1] was 1030 µM and the IC50 [2] was over 1030 µM. The EC50 (Vero [3]) was over 2050 µM, the IC50 (Raji) was 1030 µM and the EC50 (Vero [4]) was over 2050 µM. For the same compound, the EC50 (Vero [5]) was over 2050 µM, the IC50 [6] was 900 µM and the EC50 (Vero [7]) was over 2050 µM. For the same compound, the IC50 (Vero [8]) was over 1030 µM, the IC50 (L1210) was over 1030 µM and the ED90 (C8166) was over 900 µM. It also gave an EC50 (Vero [9]) of over 2050 µM.

In the case of `NC(=O)c1nn(C2O[C@H](CO)[C@@H](O)[C@H]2O)cc1Br` (stereo partly specified), the IC50 (H9) is reported as 50 µM, the IC50 [1] is reported as 50 µM and the IC50 [2] is reported as 20 µM. It also gave an EC50 (Vero [3]) of over 1550 µM, an IC50 (Raji) of over 1550 µM and an EC50 (Vero [4]) of over 1550 µM. For the same compound, the EC50 (Vero [5]) was over 1550 µM, the IC50 [6] was 4 µM and the EC50 (Vero [7]) was over 1550 µM. The IC50 (Vero [8]) was over 1550 µM, the IC50 (L1210) was over 1550 µM and the ED90 (C8166) was 12.2 µM. It also gave an EC50 (Vero [9]) of over 1550 µM.

`COc1cccc2c1C(=O)c1c(O)c3c(c(O)c1C2=O)C[C@@](O)(C(=O)CO)C[C@@H]3O[C@H]1C[C@H](N)[C@H](O)[C@H](C)O1` [DOXORUBICIN] gave an IC50 (H9) of 0.01 µM, an IC50 [1] of 0.01 µM and an IC50 [2] of 0.01 µM. It also gave an IC50 (Raji) of 0.01 µM, an IC50 [6] of 0.01 µM and an IC50 (Vero [8]) of 0.1 µM. The IC50 (L1210) was 0.02 µM.

`Cc1c(N)c(C(N)=O)nn1C1O[C@H](CO)[C@@H](O)[C@H]1O` (stereo partly specified) showed an IC50 (H9) of over 1840 µM, an IC50 [1] of over 1840 µM and an IC50 [2] of over 1840 µM. It also gave an EC50 (Vero [3]) of over 1840 µM, an IC50 (Raji) of over 1840 µM and an EC50 (Vero [4]) of over 1840 µM. It also gave an EC50 (Vero [5]) of over 1840 µM, an IC50 [6] of over 1840 µM and an EC50 (Vero [7]) of over 1840 µM. It also gave an IC50 (Vero [8]) of over 1840 µM, an IC50 (L1210) of over 1840 µM and an ED90 (C8166) of over 1840 µM. It also gave an EC50 (Vero [9]) of over 1840 µM.

With `CN(Cc1cnc2nc(N)nc(N)c2n1)c1ccc(C(=O)N[C@@H](CCC(=O)O)C(=O)O)cc1` [METHOTREXATE] the IC50 (H9) was 0.03 µM, the IC50 [1] was 0.03 µM and the IC50 [2] was 0.03 µM. For the same compound, the IC50 (Raji) was 0.02 µM, the IC50 [6] was 0.03 µM and the IC50 (Vero [8]) was 0.02 µM. The IC50 (L1210) was 0.04 µM.

Work on `NC(=O)c1nn([C@@H]2O[C@H](CO)[C@@H](O)[C@H]2O)cc1I` yielded an IC50 (H9) of 20 µM, an IC50 [1] of 40 µM and an IC50 [2] of 27 µM. The EC50 (Vero [3]) was 120 µM, the IC50 (Raji) was over 1350 µM and the EC50 (Vero [4]) was over 1350 µM. The EC50 (Vero [5]) was over 1350 µM, the IC50 [6] was 8 µM and the EC50 (Vero [7]) was over 1350 µM. For the same compound, the IC50 (Vero [8]) was over 1350 µM, the IC50 (L1210) was over 1350 µM and the ED90 (C8166) was 20 µM. The EC50 (Vero [9]) was over 1350 µM.

`Nc1nc2c(ncn2COCCO)c(=O)[nH]1` [ACYCLOVIR] showed an EC50 (Vero [7]) of over 1300 µM and an EC50 (Vero [9]) of 0.04 µM.
